Screening data as filed in PubChem BioAssay.
Neddyl block – cullin neddylation inhibition; P61081+Q13564; TR-FRET cullin neddylation, biochemical; inhibition, % at 25 µM; 360,000 compounds, 0.58% hits; AID 651699; in the data active = inhibition above about 36%
Target sequence (P61081 whole entry, looked up): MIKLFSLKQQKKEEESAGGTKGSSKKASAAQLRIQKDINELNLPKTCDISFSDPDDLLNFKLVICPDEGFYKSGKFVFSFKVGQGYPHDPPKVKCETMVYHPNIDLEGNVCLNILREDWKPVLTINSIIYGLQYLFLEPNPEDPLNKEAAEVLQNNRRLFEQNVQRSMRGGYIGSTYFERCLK
Target sequence (Q13564 whole entry, looked up): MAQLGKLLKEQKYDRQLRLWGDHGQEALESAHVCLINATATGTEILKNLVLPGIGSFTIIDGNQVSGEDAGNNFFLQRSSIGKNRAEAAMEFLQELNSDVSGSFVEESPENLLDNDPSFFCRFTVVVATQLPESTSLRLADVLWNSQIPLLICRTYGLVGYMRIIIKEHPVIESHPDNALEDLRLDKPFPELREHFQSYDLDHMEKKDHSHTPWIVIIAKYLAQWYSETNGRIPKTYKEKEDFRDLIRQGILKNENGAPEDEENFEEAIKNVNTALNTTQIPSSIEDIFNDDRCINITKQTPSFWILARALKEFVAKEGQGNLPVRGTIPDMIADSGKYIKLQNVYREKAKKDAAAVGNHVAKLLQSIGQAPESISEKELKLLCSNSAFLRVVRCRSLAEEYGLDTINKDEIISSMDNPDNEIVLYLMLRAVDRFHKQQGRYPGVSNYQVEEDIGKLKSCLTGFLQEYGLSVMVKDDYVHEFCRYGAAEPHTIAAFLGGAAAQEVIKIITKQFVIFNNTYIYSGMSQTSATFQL
Efflux pump mplx – inhibitors of Candida antifungal efflux pumps expressed in yeast | S. cerevisiae Candida pump triplex, Nile Red efflux | inhibition, % at 10 µM | 330,000 compounds, 0.44% hits;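 active = plate passing quality check with inhibition over a set limit, or well fluorescence over plate mean plus 4 SD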;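 also: Nile Red retained in pooled yeast measured as flow cytometry median fluorescence; 0% = buffer negative control and 100% = Enniatin B positive control; higher means more Nile Red kept so more efflux inhibition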
Pemphigus Ab inh – human desmoglein-3 autoantibody binding inhibition. P32926. DSG3-coupled beads, scFv-anti-DSG3-GFP binding, flow cytometry; stronger effect = lower value. binding (percent of control), % at 10 µM. 310,000 compounds, 0.48% hits. AID 588358;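 active = binding more than 3 SD below its plate's average and above zero; inconclusive = below that plate limit but binding exactly zero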;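 also: hits lower antibody fragment binding to DSG3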
Arr AP2 block – blocks beta-arrestin peptide binding to AP2 adaptin; FITC-arrestin peptide / GST-AP2 beads, flow cytometry; AP2 beta2 appendage carries R879A mutation; 340,000 compounds, 0.31% hits; AID 504490; inhibition, % at 10 µM;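 active = inhibition above a set limit, near 3 SD of compounds lacking own fluorescence, cut at about 54% in these data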;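 also: plate controls were DMSO wells for no effect and 5 µM unlabelled arrestin peptide for full effect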
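Material – AP2 appendage R879A on GSH beads · Buffer or medium – PBS with 0.05% Tween 20 and 0.1% BSA · Probe or stimulus – fluorescein-tagged arrestin peptide at 50 nM final · Incubation – compound with beads 12 min RT, then probe 1 h RT · Detection – high-throughput flow cytometry of beads, ex 488, em 535 nm · Evaluation – percent response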
Yeast cmpd fluor – counter-screen for efflux pump inhibitors: compound fluorescence; shares compounds with Efflux pump mplx; S. cerevisiae AD/pABC3, flow cytometry; fluorescence ratio to DMSO, % at 10 µM; 1,700 compounds, 4% hits; AID 588517;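 active = fluorescence ratio to DMSO above its plate's cutoff, the plate mean ratio plus 5 SD, cut at about 210% in these data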;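 also: unstained yeast with no Nile Red so the signal is compound autofluorescence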
CaMdr1 efflux inh – blocks the Candida albicans Mdr1 efflux pump in yeast | shares compounds with Efflux pump mplx | AID 588518 | inhibition, % at 10 µM | S. cerevisiae AD/CaMDR1, Nile Red efflux, flow cytometry | 1,700 compounds, 1% hits; in the data active = inhibition above about 26%;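 also: 0% = DMSO vehicle and 100% = reference inhibitor; higher means more Nile Red retained so more efflux inhibition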
Cdr2 pump inh – inhibitors of Candida albicans Cdr2 efflux pump | shares compounds with Efflux pump mplx | S. cerevisiae AD/CaCDR2, Nile Red retention, flow cytometry | Nile Red retention ratio vs DMSO, % at 10 µM | 1,700 compounds, 4% hits | AID 588520; in the data active = Nile Red retention ratio vs DMSO above about 190%;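 also: higher ratio means more blocking of Cdr2 efflux of the dye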
Cdr1 pump inh – inhibitors of Candida albicans Cdr1 efflux pump; shares compounds with Efflux pump mplx; S. cerevisiae AD/CaCDR1, Nile Red efflux, flow cytometry; inhibition, % at 10 µM; 1,700 compounds, 1% hits; AID 588522;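 active = inhibition above the screen-wide mean plus twice its standard deviation, cut at about 32% in these data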
* = called active by the depositor. Sampled rows, rich in hits. Any-hit rate of the full collection: about 1.7%.

For COc1cc2cc(C(=O)N/N=C/c3ccccc3Cl)[nH]c2cc1OC the results were Efflux pump mplx 0, Pemphigus Ab inh 106 and Arr AP2 block -6.
For CCc1nnc(SCC(=O)Nc2ccccc2Cl)nc1CC the results were Neddyl block 0, Efflux pump mplx 0, Pemphigus Ab inh 128 and Arr AP2 block -5.
Screening CCN(CC)c1ccc(S(=O)(=O)N2CCOCC2)cc1NC(=O)CSc1nnc(N)s1 returned Neddyl block -3, Efflux pump mplx 0, Pemphigus Ab inh 97 and Arr AP2 block 5.
`COc1cc(C2NC(=O)CCC2[N+](=O)[O-])cc(OC)c1OC` (centres undefined) gave Neddyl block -4, Efflux pump mplx 0, Pemphigus Ab inh 98 and Arr AP2 block -12.
Screening COc1ccc(NS(=O)(=O)c2cccc(C(=O)OCC(=O)c3c(N)n(C)c(=O)n(C)c3=O)c2)cc1 returned Neddyl block -2, Efflux pump mplx 0, Pemphigus Ab inh inconclusive and Arr AP2 block -14.
Screening N#CC(c1ccccc1)C(CC(=NO)c1ccccc1)c1ccccc1 (centres undefined) returned Neddyl block 7 and Pemphigus Ab inh 102.
Screening Cc1ccc2nc(/C(C#N)=C\c3ccc([N+](=O)[O-])o3)[nH]c2c1 returned Neddyl block 17, Efflux pump mplx 18*, Pemphigus Ab inh 108, Arr AP2 block 5, Yeast cmpd fluor active, CaMdr1 efflux inh 8, Cdr2 pump inh active and Cdr1 pump inh 0.
`COc1cccc(CCc2nnc(CCC(=O)N3CCN(Cc4ccccn4)CC3)o2)c1` gave Neddyl block 2, Efflux pump mplx 0, Pemphigus Ab inh 96 and Arr AP2 block 20.
`CCOC(=O)C1(C)CCCN(C(=O)c2ccc(C#N)cc2)C1` (centres undefined) gave Neddyl block 10.
`Cc1ccc(CSC2=Nc3ccccc3C3=NC(CC(=O)NCc4ccco4)C(=O)N23)cc1` (centres undefined) gave Neddyl block -27, Efflux pump mplx 0.6*, Pemphigus Ab inh 99, Arr AP2 block 18, Yeast cmpd fluor 99, CaMdr1 efflux inh 0, Cdr2 pump inh 114 and Cdr1 pump inh 0.
`Cc1c2ccncc2cc2c1[nH]c1ccccc12` gave Pemphigus Ab inh 150, Arr AP2 block -3, Yeast cmpd fluor 94, CaMdr1 efflux inh 0, Cdr2 pump inh 116 and Cdr1 pump inh 0.
Screening COc1ccc(Cn2c(=O)oc3ccc(C)cc32)cc1 returned Neddyl block 5, Efflux pump mplx 0, Pemphigus Ab inh 96 and Arr AP2 block -5.
O=C(Cc1cccs1)NNC(=S)NCc1ccc(Cl)cc1 was read as Neddyl block -5, Efflux pump mplx 0, Pemphigus Ab inh 101 and Arr AP2 block 18.
For O=S(=O)(Nc1ccc2c(c1)OCCO2)c1cccc(F)c1 the results were Neddyl block -5, Efflux pump mplx 0, Pemphigus Ab inh 103 and Arr AP2 block -6.
For COc1ccccc1/C=c1\sc2nc(-c3ccccc3OC)nn2c1=O the results were Neddyl block 13, Efflux pump mplx 0, Pemphigus Ab inh 92, Arr AP2 block 18, Yeast cmpd fluor 100, CaMdr1 efflux inh 0, Cdr2 pump inh 106 and Cdr1 pump inh 0.
O=C(Nc1ccc(S(=O)(=O)Nc2nccs2)cc1)c1cc(-c2ccccc2)nc2ccccc12 was read as Neddyl block -5, Efflux pump mplx 0, Pemphigus Ab inh 98 and Arr AP2 block -5.
Screening CN1CCN(C(=O)c2ccccc2[N+](=O)[O-])CC1 returned Neddyl block -6, Efflux pump mplx 0, Pemphigus Ab inh 109 and Arr AP2 block 24.
`Cc1cc(C(=O)O)n(C(C)(C)C)n1` gave Neddyl block -2, Efflux pump mplx 2.0*, Pemphigus Ab inh 102, Arr AP2 block 21, Yeast cmpd fluor 95, CaMdr1 efflux inh 0, Cdr2 pump inh 95 and Cdr1 pump inh 0.
For Cc1cc(C2CC(=O)Nc3ccccc3S2)c(C)s1 (centres undefined) the results were Neddyl block 0, Efflux pump mplx 0, Arr AP2 block 39, Yeast cmpd fluor 97, CaMdr1 efflux inh 0, Cdr2 pump inh 106 and Cdr1 pump inh 0.
COC(=O)C1=C(C)N=c2s/c(=C/c3ccoc3)c(=O)n2C1c1ccccc1 (centres undefined) was read as Neddyl block -5, Efflux pump mplx 0.5*, Pemphigus Ab inh 106, Arr AP2 block -6, Yeast cmpd fluor 140, CaMdr1 efflux inh 0, Cdr2 pump inh 121 and Cdr1 pump inh 0.
Screening Cc1cc(NC(=O)CCC(=O)N(Cc2ccco2)C(C(=O)NC2CCCC2)c2ccccc2F)no1 (centres undefined) returned Neddyl block 2, Efflux pump mplx 0, Pemphigus Ab inh 94 and Arr AP2 block 4.
For CCc1cc(C(=O)c2ccc(Br)cc2)c(NC(=O)CN(CC)CC)s1 the results were Neddyl block -1, Efflux pump mplx 0, Pemphigus Ab inh 136 and Arr AP2 block -4.
`CCc1ccc(NC(=O)C(NS(=O)(=O)c2ccc3c(c2)CCN3C(C)=O)C(C)C)cc1` (centres undefined) gave Neddyl block -7, Efflux pump mplx 1.6*, Pemphigus Ab inh 97, Arr AP2 block 10, Yeast cmpd fluor 105, CaMdr1 efflux inh 0, Cdr2 pump inh 89 and Cdr1 pump inh 0.
Screening CN(C)CCCN(C(=O)c1ccc(S(=O)(=O)N(C)C2CCCCC2)cc1)c1nc2ccc(F)cc2s1 returned Neddyl block -2, Efflux pump mplx 0, Pemphigus Ab inh 102 and Arr AP2 block 29.
CCn1c(SCC(=O)NC2=NCCS2)nnc1C(C)NC(=O)c1ccc(Cl)cc1 (centres undefined) was read as Neddyl block 7, Efflux pump mplx 0, Pemphigus Ab inh 106 and Arr AP2 block 23.
For Cc1onc(-c2c(F)cccc2Cl)c1C(=O)NC(=S)NC1CCS(=O)(=O)C1 (centres undefined) the results were Neddyl block -2, Efflux pump mplx 6.5*, Pemphigus Ab inh 64, Arr AP2 block -6, Yeast cmpd fluor 92, CaMdr1 efflux inh 0, Cdr2 pump inh 112 and Cdr1 pump inh 0.
